The subject of assay [1] is Streptococcus pyogenes. As to the kind of experiment: MIC value measured against streptococcus pyogenes C203. Type of assay: functional.
For a further assay, the system named is Enterococcus faecalis. As to the kind of experiment: MIC value was measured against streptococcus faecalis X66. Type of assay: functional. The method, boiled down:
(§1)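 Susceptibility determined by standard agar-dilution method against a panel of bacterial strains.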

Assay [2] deals with Streptococcus pyogenes. As to the kind of experiment: Effective dose against mice infected with streptococcus pyogenes after peroral administration (in vivo). Type of assay: functional. The settings on record: in Mus musculus, po.
Assay [3] relates to Staphylococcus epidermidis. As to the kind of experiment: microbe, parasite or virus in culture. Type of assay: functional.
Assay [4] has as its system Streptococcus pneumoniae. As to the kind of experiment: MIC value was measured against streptococcus pneumoniae park1.
Assay [5] relates to Staphylococcus aureus. As to the kind of experiment: Effective dose against mice infected with Staphylococcus aureus after peroral administration (in vivo). The settings on record: in Mus musculus, po. Type of assay: functional.
Assay [6] has as its system Haemophilus influenzae. Nature of the assay: MIC value was measured against haemophilus influenzae CL. Type of assay: functional.
Assay [7] relates to Staphylococcus aureus. Nature of the assay: MIC value measured against staphylococcus aureus X1. Type of assay: functional.
For assay [8], the system named is Streptococcus pneumoniae. Nature of the assay: Effective dose against mice infected with streptococcus pneumoniae after peroral administration (in vivo). The assay is classed as functional. Conditions: in Mus musculus, po.
The subject of assay [9] is Streptococcus pneumoniae. Nature of the assay: MIC value was measured against streptococcus pneumoniae park1. The assay is classed as functional. The essentials:
as §1

For assay [10], the system named is Mus musculus. Nature of the assay: ED50 value was measured against staphylococcus aureus after sc administration in mice (in vivo, in experiment 3). Type of assay: functional. The essentials: (§2)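 Infected mice were dosed orally or subcutaneously at 1 and 5 h postinfection, 0.25 mL of antibiotic solution in 10% aqueous ethanol per dose. Tartaric acid was added where needed for solubility. Several dose concentrations were tested to give the ED50.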

In assay [11] the test system is Mus musculus. Nature of the assay: ED50 value was measured against streptococcus pneumoniae after sc administration in mice (in vivo, in experiment 3). Type of assay: functional. The essentials: as §2
Assay [12] deals with Mus musculus. As to the kind of experiment: ED50 value was measured against streptococcus pneumoniae after po administration in mice (in vivo, in experiment 3). The assay is classed as functional. The method, boiled down:
as §2

Assay [13] relates to Mus musculus. As to the kind of experiment: ED50 value was measured against staphylococcus aureus after po administration in mice (in vivo, in experiment 3). The assay is classed as functional. The method, boiled down:
as §2

Assay [14] concerns Mus musculus. Nature of the assay: ED50 value was measured against streptococcus pyogenes after po administration in mice (in vivo, in experiment 3). Type of assay: functional. The method, boiled down: as §2
Assay [15] relates to Mus musculus. Nature of the assay: ED50 value was measured against streptococcus pyogenes after sc administration in mice (in vivo, in experiment 3). The assay is classed as functional. The essentials: as §2
The test system of assay [16] is Streptococcus pneumoniae. As to the kind of experiment: MIC value measured against streptococcus pneumoniae Park1. The assay is classed as functional.
Assay [17] has as its system Staphylococcus epidermidis. Nature of the assay: MIC value was measured against staphylococcus epidermidis. Type of assay: functional. The method, boiled down:
as §1

For assay [18], the system named is Haemophilus influenzae. As to the kind of experiment: MIC value was measured against haemophilus influenzae. Type of assay: functional. The method, boiled down: as §1
Assay [19] relates to Staphylococcus epidermidis. As to the kind of experiment: MIC value was measured against staphylococcus epidermidis 222. Type of assay: functional. The method, boiled down: as §1
Assay [20] deals with Mus musculus. As to the kind of experiment: ED50 value was measured against streptococcus pyogenes after po administration in mice (in vivo, in experiment 1). Type of assay: functional. The essentials:
as §2

In assay [21] the test system is Mus musculus. Nature of the assay: ED50 value was measured against staphylococcus aureus after sc administration in mice (in vivo, in experiment 1). Type of assay: functional. The essentials:
as §2

The test system of assay [22] is Mus musculus. As to the kind of experiment: ED50 value was measured against streptococcus pneumoniae after sc administration in mice (in vivo, in experiment 1). Type of assay: functional. The essentials: as §2
In assay [23] the test system is Mus musculus. As to the kind of experiment: ED50 value was measured against streptococcus pyogenes after sc administration in mice (in vivo, in experiment 1). The assay is classed as functional. The essentials:
as §2

In assay [24] the test system is Mus musculus. As to the kind of experiment: ED50 value was measured against streptococcus pneumoniae after po administration in mice (in vivo, in experiment 1). Type of assay: functional. The method, boiled down:
as §2

Assay [25] relates to Mus musculus. Nature of the assay: ED50 value was measured against staphylococcus aureus infection in mice (in vivo, in experiment 1). The assay is classed as functional. The essentials:
as §2

Converted amounts (≈) assume the structure as drawn. Some results are limits rather than exact numbers.

The ED50 is the dose that gives a 50% effect, or the effect in half of the subjects.

For the molecule `CC[C@H]1OC(=O)[C@H](C)[C@@H](OC2CC(C)(OC)C(O)C(C)O2)[C@H](C)[C@@H](OC2OC(C)CC(N(C)C)C2O)[C@](C)(O)C[C@@H](C)[C@H](NCC2CC=CCC2)[C@H](C)[C@@H](O)[C@]1(C)O` (some centres undefined), the MIC with Streptococcus pyogenes [1] was determined as 0.06 µg/mL (≈ 0.0724 µM); against Enterococcus faecalis, 0.25 µg/mL (≈ 0.302 µM); in [3], 0.25 µg/mL (≈ 0.302 µM); against Streptococcus pneumoniae [4], 0.008 µg/mL (≈ 0.00965 µM); against Haemophilus influenzae [6] it was 4 µg/mL (≈ 4.82 µM); against Staphylococcus aureus [7], 1 µg/mL (≈ 1.21 µM). In addition, the 50% effective dose (ED50) was found to be 15 mg/kg in the assay on Streptococcus pyogenes [2], 20 mg/kg in the assay on Staphylococcus aureus [5] and 9 mg/kg in the assay on Streptococcus pneumoniae [8].

Consider `CCC1N[C@@H]2[C@H](C)[C@@H](O1)[C@](C)(O)[C@@H](CC)OC(=O)[C@H](C)[C@@H](OC1CC(C)(OC)C(O)C(C)O1)[C@H](C)[C@@H](OC1OC(C)CC(N(C)C)C1O)[C@](C)(O)C[C@H]2C` (some centres undefined), for which the MIC against Streptococcus pyogenes [1] was found to be 0.12 µg/mL (≈ 0.155 µM); against Streptococcus pneumoniae [9], 0.12 µg/mL (≈ 0.155 µM); against Enterococcus faecalis it was 0.5 µg/mL (≈ 0.645 µM); in [3], 0.5 µg/mL (≈ 0.645 µM); with Haemophilus influenzae [6], 8 µg/mL (≈ 10.3 µM); with Staphylococcus aureus [7], 0.5 µg/mL (≈ 0.645 µM). For the same molecule, the ED50 is 35 mg/kg with Streptococcus pyogenes [2]; 0.8 mg/kg in the assay on Mus musculus [10]; 34 mg/kg with Staphylococcus aureus [5]; under 0.6 mg/kg with Mus musculus [11]; 17 mg/kg in the assay with Mus musculus [12]; 30 mg/kg with Streptococcus pneumoniae [8]. The ED50 in the assay with Mus musculus [13] is 20 mg/kg; in the assay on Mus musculus [14], 19 mg/kg; in the assay on Mus musculus [15], under 0.6 mg/kg.

Turning to `CCC(CC)CN[C@@H]1[C@H](C)[C@@H](O)[C@](C)(O)[C@@H](CC)OC(=O)[C@H](C)[C@@H](OC2CC(C)(OC)C(O)C(C)O2)[C@H](C)[C@@H](OC2OC(C)CC(N(C)C)C2O)[C@](C)(O)C[C@H]1C` (some centres undefined), the MIC amounted to 0.015 µg/mL (≈ 0.0183 µM) in the assay with Streptococcus pyogenes [1]; 0.015 µg/mL (≈ 0.0183 µM) against Streptococcus pneumoniae [16]; 0.5 µg/mL (≈ 0.61 µM) in assay [17]; 2 µg/mL (≈ 2.44 µM) in the assay on Haemophilus influenzae [18]; 2 µg/mL (≈ 2.44 µM) against Haemophilus influenzae [6]; 0.5 µg/mL (≈ 0.61 µM) against Staphylococcus aureus [7]. For the same molecule, the figures for the median effective dose (ED50) in the assay on Streptococcus pyogenes [2], in the assay on Staphylococcus aureus [5] and in the assay on Streptococcus pneumoniae [8] were 10 mg/kg, 22 mg/kg and 17 mg/kg, respectively.

As for `CCCN1C(C)O[C@@H]2[C@@H](C)[C@@H]1[C@H](C)C[C@@](C)(O)[C@H](OC1OC(C)CC(N(C)C)C1O)[C@@H](C)[C@H](OC1CC(C)(OC)C(O)C(C)O1)[C@@H](C)C(=O)O[C@H](CC)[C@@]2(C)O` (some centres undefined), the MIC in the assay with Streptococcus pyogenes [1] worked out at 0.06 µg/mL (≈ 0.0747 µM); against Streptococcus pneumoniae [9] it was 0.015 µg/mL (≈ 0.0187 µM); with Enterococcus faecalis it was 0.25 µg/mL (≈ 0.311 µM); against Haemophilus influenzae [6], 1 µg/mL (≈ 1.25 µM); in assay [19] it was 0.25 µg/mL (≈ 0.311 µM); with Staphylococcus aureus [7], 1 µg/mL (≈ 1.25 µM).

For the molecule `CC[C@H]1OC(=O)[C@H](C)[C@@H](OC2CC(C)(OC)C(O)C(C)O2)[C@H](C)[C@@H](OC2OC(C)CC(N(C)C)C2O)[C@](C)(O)C[C@@H](C)[C@H](NCCOCCOC)[C@H](C)[C@@H](O)[C@]1(C)O` (some centres undefined), the ED50 is 37 mg/kg in the assay with Mus musculus [20]; 3.8 mg/kg in the assay on Mus musculus [21]; 1.4 mg/kg with Mus musculus [22]; 5.3 mg/kg with Mus musculus [23]; 27 mg/kg in the assay on Streptococcus pyogenes [2]; 43 mg/kg in the assay on Mus musculus [24]. The figures for the ED50 in the assay on Staphylococcus aureus [5], with Mus musculus [25] and with Streptococcus pneumoniae [8] were 22 mg/kg, 78 mg/kg and 23 mg/kg, respectively. The MIC in the assay on Streptococcus pyogenes [1] was found to be 0.12 µg/mL (≈ 0.143 µM); in [3], 1 µg/mL (≈ 1.19 µM); against Streptococcus pneumoniae [16], 0.015 µg/mL (≈ 0.0179 µM); against Haemophilus influenzae [18], 2 µg/mL (≈ 2.39 µM); in the assay on Haemophilus influenzae [6] it was 2 µg/mL (≈ 2.39 µM); with Staphylococcus aureus [7], 1 µg/mL (≈ 1.19 µM).
